Results on six molecules are retold here after ChEMBL document CHEMBL1129428 (J Med Chem, 1996).

The test system of data set [1] is Rattus norvegicus. The experiment in a line: Compound was tested for anticonvulsant activity after Oral Administration into Rats by using MES screen test after 0.25h,dose 12.5 mg/kg; No activity was demonstarted. The class given is functional, organism-based. Set-up: dose 12.5 mg/kg. The procedure, abridged:
(§1)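 Rats received the compound orally. […] Rats were tested in the MES screen at 0.25, 0.5, 1, 2 and 4 h. Each value is the number of rats protected out of 4. The test followed NINDS procedures.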

Data set [2] deals with Mus musculus. The experiment in a line: Anticonvulsant activity after intraperitoneal injection into mice by using MES screen test after 0.5 hr. The class given is functional.
Data set [3] concerns Mus musculus. Kind of data set: Compound was tested for toxicity after intraperitoneal injection into mice by using toxicity screen test after 4 hr. The format is organism-based. Particulars: in vivo, ip. A digest of the protocol:
(§2)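 Mice injected intraperitoneally at 30, 100 and 300 mg/kg and examined 0.5 and 4 h afterwards. Each entry is the minimum dose giving activity (MES protection, scPTZ protection, or rotorod failure for neurotoxicity) in half or more of the mice. Activity is called absent if nothing occurs at 300 mg/kg.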

Data set [4] is described as follows: Compound was tested for toxicity after intraperitoneal injection into mice by using neurotoxicity screen test after 4 hr. The format is organism-based. Particulars: mouse, in vivo, ip. A digest of the protocol: as §2
Data set [5] is described as follows: Protection index = TD50/ED50. The format is ADME. Particulars: read-out: PI.
Data set [6] has as its system Rattus norvegicus. Kind of data set: Compound was tested for anticonvulsant activity after Oral Administration into Rats by using MES screen test after 4h,dose 12.5 mg/kg; number of rats out of four which were protected. The class given is functional. A digest of the protocol: as §1
Data set [7] relates to Rattus norvegicus. Kind of data set: Compound was tested for anticonvulsant activity after Oral Administration into rat by using MES screen test after 2 hr. The format is functional. A digest of the protocol: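 Rats dosed orally, typically at 50 mg/kg first, then mostly 12.5 mg/kg (some compounds at 30 mg/kg), and tested by maximal electroshock. Four rats per compound, scored at 0.25, 0.5, 1, 2 and 4 h as the number of rats protected out of 4.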

Data set [8] has as its system Mus musculus. Kind of data set: Compound was tested for anticonvulsant activity after intraperitoneal injection into mice by using MES screen test after 1 hr. The format is functional. The following applies: ip. A digest of the protocol:
(§3)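 Quantitative intraperitoneal mouse testing in the MES, scPTZ or rotorod neurotoxicity screens at the peak time given for each compound (0.25–2 h). ED50 or TD50 reported in mg/kg with 95% CI and slope (SE).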

The subject of data set [9] is Rattus norvegicus. The experiment in a line: Anticonvulsant activity after oral administration into rats. The format is functional. Further details: concentration or dose not given beside the values.
A short description of data set [10]: Compound was tested for toxicity after oral administration in rat by using neurotoxicity screen test after 0.25-24 hr. The class given is organism-based. Particulars: in vivo. The procedure, abridged: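 Rat neurotoxicity after oral dosing, observed at 0.25, 0.5, 1, 2, 4, 6, 8 and 24 h (8 h omitted for one compound).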
The test system of data set [11] is Mus musculus. The experiment in a line: Anticonvulsant activity after intraperitoneal injection into mice measured in a maximal electroshock scree (MES) screen. The format is functional. On the technique in general: The maximal electroshock test induces tonic seizures with an electrical stimulus.
Data set [12] has as its system Mus musculus. The experiment in a line: Anticonvulsant activity after intraperitoneal injection into mice by using scPTZ screen after 0.5 hr. The class given is functional.
In data set [13] the test system is Rattus norvegicus. The experiment in a line: Compound was tested for anticonvulsant activity after Oral Administration into Rats by using MES screen test after 1h,dose 12.5 mg/kg; number of rats out of four which were protected. The class given is functional. The procedure, abridged:
as §1

Data set [14] relates to Rattus norvegicus. The experiment in a line: Compound was tested for anticonvulsant activity after Oral Administration into Rats by using MES screen test after 2h,dose 12.5 mg/kg; number of rats out of four which were protected. The format is functional. A digest of the protocol: as §1
In data set [15] the test system is Mus musculus. The experiment in a line: Compound was tested for anticonvulsant activity after intraperitoneal injection into mice by using scPTZ screen test after 1 hr. Particulars: ip. The class given is functional. The procedure, abridged:
as §3

Data set [16] relates to Mus musculus. Kind of data set: Toxicity after intraperitoneal injection into mice by using toxicity screen test after 0.5 hr. Particulars: in vivo, ip. The class given is organism-based. A digest of the protocol:
as §2

Data set [17] has as its system Rattus norvegicus. The experiment in a line: Compound was tested for anticonvulsant activity after Oral Administration into Rats by using MES screen test after 0.5h,dose 12.5 mg/kg; No activity was demonstarted. The format is functional, organism-based. Set-up: dose 12.5 mg/kg. A digest of the protocol:
as §1

For data set [18], the system named is Rattus norvegicus. Kind of data set: Compound was tested for anticonvulsant activity after Oral Administration into Rats by using MES screen test after 1h,dose 12.5 mg/kg; No activity was demonstarted. Set-up: dose 12.5 mg/kg. The class given is functional, organism-based. A digest of the protocol: as §1
For data set [19], the system named is Mus musculus. Kind of data set: Anticonvulsant activity after intraperitoneal injection into mice by using scPTZ screen test after 4 hr. The format is functional.
Data set [20] deals with Rattus norvegicus. Kind of data set: Compound was tested for anticonvulsant activity after Oral Administration into Rats by using MES screen test after 4h,dose 12.5 mg/kg; No activity was demonstarted. The format is functional, organism-based. Further details: dose 12.5 mg/kg. The procedure, abridged: as §1
Data set [21] concerns Rattus norvegicus. Kind of data set: Compound was tested for anticonvulsant activity after Oral Administration into Rats by using MES screen test after 4h,dose 30 mg/kg; number of rats out of four which were protected. The format is functional. The procedure, abridged:
as §1

The test system of data set [22] is Rattus norvegicus. Kind of data set: Compound was tested for anticonvulsant activity after Oral Administration into Rats by using MES screen test after 0.25h,dose 30 mg/kg; number of rats out of four which were protected. The format is functional. A digest of the protocol: as §1
Data set [23] relates to Rattus norvegicus. Kind of data set: Compound was tested for anticonvulsant activity after Oral Administration into Rats by using MES screen test after 0.5h,dose 30 mg/kg; number of rats out of four which were protected. The format is functional. The procedure, abridged:
as §1

In data set [24] the test system is Rattus norvegicus. The experiment in a line: Compound was tested for anticonvulsant activity after Oral Administration into Rats by using MES screen test after 1h,dose 30 mg/kg; number of rats out of four which were protected. The class given is functional. A digest of the protocol:
as §1

Data set [25] concerns Rattus norvegicus. Kind of data set: Compound was tested for anticonvulsant activity after Oral Administration into Rats by using MES screen test after 2h,dose 30 mg/kg; number of rats out of four which were protected. The class given is functional. A digest of the protocol:
as §1

Data set [26] relates to Mus musculus. Kind of data set: Compound was tested for anticonvulsant activity after intraperitoneal injection into mice by using MES screen test after 2 hr. The format is functional. Particulars: ip. A digest of the protocol: as §3
A short description of data set [27]: Protection index = TD50/ED50 (MES). The following applies: mouse, in vivo; read-out: PI.
In data set [28] the test system is Mus musculus. Kind of data set: Compound was tested for anticonvulsant activity after intraperitoneal injection into mice by using scPTZ screen test after 2 hr. The format is functional. The following applies: ip. A digest of the protocol:
as §3

Data set [29] in a line: Compound was tested for toxicity after intraperitoneal injection into mice by using neurotoxicity screen test after 2 hr. The class given is organism-based. The following applies: mouse, in vivo, ip. The procedure, abridged: as §3
The subject of data set [30] is Rattus norvegicus. Kind of data set: Compound was tested for anticonvulsant activity after Oral Administration into Rats by using MES screen test after 4h,dose 50 mg/kg; number of rats out of four which were protected. The class given is functional. A digest of the protocol:
as §1

Data set [31] has as its system Rattus norvegicus. Kind of data set: Compound was tested for anticonvulsant activity after Oral Administration into Rats by using MES screen test after 0.5h,dose 50 mg/kg; number of rats out of four which were protected. The format is functional. A digest of the protocol:
as §1

Data set [32] concerns Mus musculus. The experiment in a line: Compound was tested for anticonvulsant activity after intraperitoneal injection into mice by using MES screen test after 0.5 hr. The format is functional. Particulars: ip. A digest of the protocol:
as §2

Data set [33] relates to Rattus norvegicus. Kind of data set: Compound was tested for anticonvulsant activity after Oral Administration into Rats by using MES screen test after 2h,dose 50 mg/kg; number of rats out of four which were protected. The class given is functional. The procedure, abridged:
as §1

The subject of data set [34] is Mus musculus. The experiment in a line: Compound was tested for anticonvulsant activity after intraperitoneal injection into mice by using scPTZ screen test after 0.5 hr. The following applies: ip. The format is functional. A digest of the protocol: as §2
Data set [35] deals with Rattus norvegicus. Kind of data set: Compound was tested for anticonvulsant activity after Oral Administration into Rats by using MES screen test after 1h,dose 50 mg/kg; number of rats out of four which were protected. The class given is functional. The procedure, abridged: as §1
Data set [36] concerns Rattus norvegicus. Kind of data set: Compound was tested for anticonvulsant activity after Oral Administration into Rats by using MES screen test after 0.25h,dose 50 mg/kg; number of rats out of four which were protected. The class given is functional. The procedure, abridged:
as §1

A word on the TD50: it is the dose at which the toxic effect under study appears in half of the subjects. Usually ED50 stands for the dose that gives a 50% effect, or the effect in half of the subjects.

As to `CCCc1ccc(Oc2ccc(/C=N/NC(N)=O)cc2)cc1`, the Activity entry in the data set with Rattus norvegicus [1] was “No activity”; in the data set with Rattus norvegicus [6], 2; in the data set with Rattus norvegicus [9], 1; in the data set with Rattus norvegicus [13] it was 2; with Rattus norvegicus [14], 4. Moreover, the Dose worked out at 100 mg/kg with Mus musculus [2], 300 mg/kg in the data set with Mus musculus [3], 100 mg/kg in the data set on Mus musculus [11] and 300 mg/kg with Mus musculus [12]. For the same molecule, in data set [4], the TD50 at 4 h came out at 243 mg/kg. Besides, in data set [5], the selectivity ratio amounted to 3.05. The ED50 in the data set with Rattus norvegicus [7] is 2.63 mg/kg; in the data set on Mus musculus [8] it was 11 mg/kg; in the data set on Mus musculus [15], 79.6 mg/kg. Also, the TD50 in data set [10] is greater than 500 mg/kg.

For the molecule `N=C(N)N/N=C/c1ccc(Sc2ccc(F)cc2)cc1`, the Dose in the data set with Mus musculus [16] is 100 mg/kg; in the data set on Mus musculus [2] it was 300 mg/kg; in the data set on Mus musculus [3], 100 mg/kg; with Mus musculus [12] it was 30 mg/kg; in the data set with Mus musculus [19] it was 30 mg/kg. The Activity entry is “No activity” in the data set with Rattus norvegicus [1]; “No activity” with Rattus norvegicus [17]; “No activity” with Rattus norvegicus [18]; 1 in the data set with Rattus norvegicus [14]; “No activity” in the data set on Rattus norvegicus [20].

For `C/C(=N/NC(N)=O)c1ccccc1Oc1ccc(F)cc1`, the Activity with Rattus norvegicus [21] was 2; with Rattus norvegicus [22] it was 1; in the data set with Rattus norvegicus [23], 1; in the data set with Rattus norvegicus [24], 3; in the data set with Rattus norvegicus [25], 3. The molecule further gave an ED50 with Rattus norvegicus [7] of 43.4 mg/kg.

`NC(=O)N/N=C/c1ccc(Sc2ccc(Br)cc2)cc1`: the Activity result is “No activity” with Rattus norvegicus [1]; 4 with Rattus norvegicus [6]; 1 in the data set on Rattus norvegicus [9]; 3 in the data set with Rattus norvegicus [13]; 4 in the data set on Rattus norvegicus [14]. Further, the Dose in the data set on Mus musculus [2] was found to be 100 mg/kg; in the data set with Mus musculus [3] it was 300 mg/kg; in the data set with Mus musculus [11], 30 mg/kg; with Mus musculus [19], 300 mg/kg. For the same molecule, the 50% effective dose (ED50) was 24.4 mg/kg in the data set with Mus musculus [26] and greater than 200 mg/kg in the data set with Mus musculus [28]. Moreover, the selectivity ratio in [27] was found to be 5.03. This molecule also displayed a TD50 at 2 h in [29] of 123 mg/kg.

For `NC(=O)N/N=C/c1ccc(Oc2ccccc2F)cc1`, the Activity in the data set on Rattus norvegicus [30] is listed as 4; in the data set on Rattus norvegicus [31], 4; in the data set on Rattus norvegicus [33], 4; in the data set on Rattus norvegicus [35] it was 4; in the data set on Rattus norvegicus [36], 2. Also, the figures for the ED50 in the data set with Mus musculus [32] and with Mus musculus [34] were 20.7 mg/kg and greater than 220 mg/kg, respectively. The values for the Dose in the data set on Mus musculus [2], in the data set on Mus musculus [11] and in the data set with Mus musculus [12] were 100 mg/kg, 300 mg/kg and 300 mg/kg, respectively. Further, the TD50 at 2 h in [29] came out at 170 mg/kg.

`C/C(=N/NC(N)=O)c1ccc(Sc2ccc(F)cc2)cc1`: the Activity in the data set with Rattus norvegicus [21] worked out at 4; in the data set on Rattus norvegicus [22], 3; with Rattus norvegicus [23] it was 4; with Rattus norvegicus [24] it was 4; in the data set with Rattus norvegicus [25], 4. The Dose is 300 mg/kg in the data set on Mus musculus [16]; 100 mg/kg in the data set on Mus musculus [2]; 300 mg/kg with Mus musculus [3]; 30 mg/kg in the data set with Mus musculus [11]; 300 mg/kg with Mus musculus [19]. Further, the median effective dose (ED50) with Rattus norvegicus [7] stood at 9.11 mg/kg.
